High-throughput results (PubChem)
An excerpt weighted towards active compounds, which were near 3% of everything screened.
Apaf1 inhib = inhibitors of human Apaf-1 apoptosome. O14727. reconstituted apoptosome caspase-3 activity, DEVD-Rh110 fluorescence. inhibition, % at 20 µM. 0.71% of 330,000 active. AID 489030; active = inhibition of at least 40% at 20 µM;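 note: plate controls were DMSO wells for no effect and DEVD-CHO caspase inhibitor wells for full effect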
Target sequence (O14727 whole entry, looked up): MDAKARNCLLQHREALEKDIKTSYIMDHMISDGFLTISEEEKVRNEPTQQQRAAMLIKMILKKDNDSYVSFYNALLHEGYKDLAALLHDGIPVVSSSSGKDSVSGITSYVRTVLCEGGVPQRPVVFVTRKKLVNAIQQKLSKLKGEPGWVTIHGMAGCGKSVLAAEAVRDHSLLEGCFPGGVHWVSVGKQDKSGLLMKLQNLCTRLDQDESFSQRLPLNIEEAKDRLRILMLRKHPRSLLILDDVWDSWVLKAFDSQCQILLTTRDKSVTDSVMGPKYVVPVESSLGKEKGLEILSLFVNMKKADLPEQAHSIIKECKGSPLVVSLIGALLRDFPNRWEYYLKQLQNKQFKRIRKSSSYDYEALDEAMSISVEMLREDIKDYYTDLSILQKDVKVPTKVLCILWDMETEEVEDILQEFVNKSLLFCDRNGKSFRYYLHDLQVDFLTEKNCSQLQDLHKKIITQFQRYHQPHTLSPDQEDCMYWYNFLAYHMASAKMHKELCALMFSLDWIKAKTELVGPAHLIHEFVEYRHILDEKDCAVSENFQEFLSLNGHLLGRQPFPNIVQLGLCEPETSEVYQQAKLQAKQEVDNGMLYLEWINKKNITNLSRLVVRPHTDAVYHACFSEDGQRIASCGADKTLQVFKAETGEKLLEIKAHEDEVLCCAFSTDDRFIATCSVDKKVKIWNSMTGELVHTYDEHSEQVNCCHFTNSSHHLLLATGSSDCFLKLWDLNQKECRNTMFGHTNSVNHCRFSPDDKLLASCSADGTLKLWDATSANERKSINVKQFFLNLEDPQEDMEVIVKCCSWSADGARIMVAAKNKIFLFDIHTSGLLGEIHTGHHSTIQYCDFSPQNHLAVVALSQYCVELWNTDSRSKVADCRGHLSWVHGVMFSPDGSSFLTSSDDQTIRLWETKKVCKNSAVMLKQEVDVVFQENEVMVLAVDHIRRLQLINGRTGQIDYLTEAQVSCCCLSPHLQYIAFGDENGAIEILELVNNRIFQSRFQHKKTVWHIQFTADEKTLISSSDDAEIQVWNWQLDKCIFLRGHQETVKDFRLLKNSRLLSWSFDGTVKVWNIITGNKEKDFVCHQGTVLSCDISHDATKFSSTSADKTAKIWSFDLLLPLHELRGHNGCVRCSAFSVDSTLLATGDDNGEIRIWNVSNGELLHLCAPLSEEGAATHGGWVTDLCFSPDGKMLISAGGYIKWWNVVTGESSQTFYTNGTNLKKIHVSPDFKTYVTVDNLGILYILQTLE
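Assay system – apoptosome proteins · Medium – Hepes buffer, pH 7.5 · Also added – cytochrome c with DEVD-Rh110 · Timing – 30 min compound preincubation, 50 min activation, room temperature · Detection – Rh110 fluorescence, excitation 480 nm, emission 540 nm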
MEKK2 mut-MEK5 = signal of MEK5 binding to mutant human MEKK2 PB1 domain. 0.35% of 290,000 active. percent response, % at 10 µM. AID 1530. bead flow cytometry, Alexa488-MEK5 binding to MEKK2 mutant; in the data active = percent response above about 24%, passing the limit was not always enough
MEKK3 PB1 HTS = raises or lowers MEK5 binding to the human MEKK3 PB1 domain. bead-based flow cytometry, Alexa488-MEK5 binding to MEKK3; actives lie on both sides; 0 = blocked by unlabeled MEK5, 100 = vehicle. binding response (% of control), % at 10 µM. 1.4% of 290,000 active. AID 1529;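 active = binding response more than 3 SD above or below the average of its plate-row segment, actives on both sides; inconclusive = wells at one plate position flagged as instrument error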;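 note: Alexa488 bead fluorescence after subtracting the streptavidin-only scavenger bead signal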
UBC13 polyUb = human UBC13 polyubiquitination inhibition | inhibition, % at 20 µM | AID 485273 | 0.47% of 330,000 active | UBC13 polyubiquitin chain formation, TR-FRET; in the data active = inhibition above about 45%, passing the limit was not always enough; inconclusive = no clear call, values can overlap the other calls
UCH37 DUB inh = blocks the human deubiquitinase UCH37; Q9Y5K5; purified proteasome/UCH37, Ub-AMC cleavage fluorescence; inhibition, % (test concentration not listed); 0.33% of 330,000 active; AID 588478;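 active = mean inhibition over replicate wells above about 20%, limit read from the data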;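 note: 0% = compound-free wells with enzyme and 100% = wells lacking proteasome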
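System: Proteasome-associated human UCH37 deubiquitinase; Input: 0.15 nM proteasome in added enzyme buffer; Also added: Ub-AMC substrate from 1 µM stock; Incubation: 30 min compound-proteasome preincubation then 25 min substrate reaction, room temperature; Detection: fluorescence, ex 355 nm, em 460 nm; Read-out: % inhibition of Ub-AMC cleavage fluorescence; Benchmarks: no-proteasome and no-compound wells.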
MEKK2 WT-MEK5 = raises or lowers MEK5 binding to wildtype human MEKK2 PB1 domain | AID 1531 | binding response (% of control), % at 10 µM | bead flow cytometry, Alexa488-MEK5 binding to MEKK2 WT; actives lie on both sides | Q9Y2U5 | 1.1% of 290,000 active; in the data active = binding response below about 67% or above about 130%; inconclusive = no clear call, values can overlap the other calls; inactive = in between
MEKK2wt confirm = raises or lowers MEK5 binding to wildtype human MEKK2, retest; bead flow cytometry, Alexa488-MEK5 binding to MEKK2 WT; actives lie on both sides; shares compounds with MEKK3 PB1 HTS; AID 1892; 2.4% of 5,900 active; binding response (% of control), % at 10 µM; in the data active = binding response below about 16% or above about 210%; inactive = in between
MEKK2mut confirm = signal of MEK5 binding to mutant human MEKK2, retest; AID 1893; percent response, % at 10 µM; shares compounds with MEKK3 PB1 HTS; 2% of 5,900 active; bead flow cytometry, Alexa488-MEK5 binding to MEKK2 mutant; in the data active = percent response mostly above about 71%, no sharp cut-off; inactive = mostly below about 38%;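 note: higher means compound restores mutant binding toward wildtype level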
MEKK3 confirm = confirmation of inhibitors of MEK5 binding to human MEKK3; bead flow cytometry, Alexa488-MEK5 binding to MEKK3; stronger effect = lower value; 1.8% of 5,900 active; binding response (% of control), % at 10 µM; AID 1894; shares compounds with MEKK3 PB1 HTS;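 active = binding response below 72% of control, or above a set upper limit, though filed actives all read lower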;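 note: 100% = DMSO only wells and 0% = binding blocked by excess unlabeled MEK5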
* = called active by the depositor; u = inconclusive; x = not tested or not shown; ! = a repeat was not active; [ ] = remark or other dose.

SMILES	Apaf1 inhib	MEKK2 mut-MEK5	MEKK3 PB1 HTS	UBC13 polyUb	UCH37 DUB inh	MEKK2 WT-MEK5	MEKK2wt confirm	MEKK2mut confirm	MEKK3 confirm
COc1ccc(OC)c(NC(=O)c2nc3ccccc3s2)c1	8.2	2.0	3.0*[inhibitor]	-1.6	-5.7	3.0*[inhibitor]	111.0	6.0	109.0
O=C(CN1CCC(C(O)(c2ccccc2)c2ccccc2)CC1)Nc1cc(Cl)ccc1Cl	13.1	-14.0	72.0*[inhibitor]	-14.7	5.5	78.0	98.0	-2.0	104.0
Cc1ccc(C2CC(c3ccccc3)n3ncnc3N2)cc1 (centres undefined)	-8.1	0.0	98.0	7.8	-0.5	100.0	x	x	x
c1ccc(-c2sc3ccccc3c2-c2ccc(OCCN3CCOCC3)cc2)cc1	23.9	x	x	30.6	-1.2	x	x	x	x
COc1ccccc1NS(=O)(=O)c1cc(NC(=O)c2cc3ccccc3oc2=O)ccc1C	7.0	0.0	157.0*	-6.6	2.3	105.0	96.0	-11.0	98.0
C/C=C(/C)C(=O)O[C@H]1[C@@H](O)c2c(ccc3ccc(=O)oc23)OC1(C)C	-5.8	11.0	123.0*	6.7	-8.6	101.0	103.0	8.0	100.0
CCN1C(=O)/C(=C\N(C)C)NC1=S	-7.9	4.0	107.0	-2.2	9.3	110.0	x	x	x
CC(=O)c1ccc(NC(=S)Nc2ccc3[nH]c(=O)[nH]c3c2)cc1	-3.0	-19.0	5.0*[inhibitor]	4.2	1.2	7.0*[inhibitor]	109.0	-2.0	104.0
COc1ccc(NC(=O)c2[nH]c(C)c(C(C)=O)c2C)cc1S(=O)(=O)N1CCOCC1	2.6	0.0	129.0*	1.3	0.4	105.0	102.0	-3.0	103.0
COc1cccc(C(=O)NC(=S)Nc2ccc(Cl)cc2C(=O)O)c1	-6.2	25.0	131.0*	19.6	-2.4	130.0	100.0	3.0	103.0
COC(=O)c1ccnc(/C=N/O)c1	0.1	-10.0	80.0*[inhibitor]	-0.5	x	85.0	96.0	-6.0	102.0
CC[n+]1cccc(-c2nc3ccccc3s2)c1	2.8	-7.0	116.0	1.2	1.0	103.0	x	x	x
O=C(c1ccc(CNS(=O)(=O)c2cccc(Cl)c2)cc1)N1CCCC1	-0.5	2.0	101.0	2.6	1.1	101.0	x	x	x
O=C(CCn1nc(-c2ccc(Cl)cc2)ccc1=O)NCCCN1CCCCCC1	8.9	50.0*	110.0	16.6	-1.8	193.0*	191.0	47.0	109.0
CCCOc1ccc(C(=O)NCCC(=O)NCCCC(=O)O)cc1	-6.0	22.0	130.0*	6.2	6.0	124.0	100.0	1.0	95.0
Cc1ccc(C)c(NS(=O)(=O)c2cc(C(=O)N3CCc4ccccc4C3)ccc2Cl)c1	11.7	2.0	102.0	-7.2	2.7	97.0	x	x	x
Cc1ncc([N+](=O)[O-])n1CCN1C(=O)c2ccccc2C1=O	-143.9	6.0	97.0	-1.1	4.7	100.0	x	x	x
CC1CCCN(CCOc2ccc(Br)cc2)C1 (centres undefined)	-10.4	0.0	198.0*	3.2	-0.1	112.0	91.0	-12.0	87.0
O=C(CSc1ncn[nH]1)N/N=C/c1ccc(Br)cc1	-0.4	1.0	98.0	2.4	x	97.0	x	x	x
Brc1ccc(C2=Nn3c(Cn4nnc5ccccc54)nnc3SC2)cc1	11.4	-4.0	94.0	-2.8	2.3	94.0	x	x	x
O=S(=O)(Nc1ccc(F)cc1)c1ccc(S(=O)(=O)N2CCOCC2)cc1	-5.7	x	x	0.7	2.4	x	x	x	x
Cc1ccc(CN2CCN(Cc3ccc(O)cc3)CC2CCO)o1 (centres undefined)	0.3	-3.0	97.0	-11.1	0.9	95.0	x	x	x
CCc1ccc(N(CC(=O)NCc2ccco2)C(=O)CCC(=O)Nc2nccs2)cc1	9.9	3.0	101.0	3.8	3.9	101.0	x	x	x
NS(=O)(=O)c1cc(C(=O)N=Nc2c(O)[nH]c3ccccc23)ccc1Cl	-21.3	7.0	106.0	-26.5	7.7	102.0	x	x	x
O=c1sc2ccccc2c(=O)n1Cc1ccccc1F	4.7	6.0	139.0*	10.5	1.4	125.0	105.0	4.0	104.0
SMILES	Apaf1 inhib	MEKK2 mut-MEK5	MEKK3 PB1 HTS	UBC13 polyUb	UCH37 DUB inh	MEKK2 WT-MEK5	MEKK2wt confirm	MEKK2mut confirm	MEKK3 confirm
CNCCCOc1ccc(C(C)(C)c2ccccc2)cc1	x	x	x	x	2.4	x	x	x	x
COCCCn1c(SCC(=O)NC(C)(C)C)nnc1-c1cccs1	6.0	2.0	83.0	-12.3	-1.4	86.0	x	x	x
Oc1c(C=Nc2cccc3cccnc23)sc2ccccc12	20.0	-14.0	82.0	-238.1	x	50.0*[inhibitor]	62.0	-24.0	89.0
CCCN1CCC(=NNC(=O)CSc2cc(C)c(Br)cc2C)CC1	0.5	1.0	136.0*	9.6	5.8	111.0	115.0	7.0	104.0
CCOc1ccc(C2/C(=C(\O)c3ccc(OC)c(OC)c3)C(=O)C(=O)N2c2cc(C)on2)cc1OC (centres undefined)	1.7	12.0	104.0	4.2	3.7	111.0	x	x	x
C[C@@H](NC(=O)c1nc[nH]c1C(=O)NCc1ccccc1)c1ccccc1	11.6	x	x	18.2	-0.4	x	x	x	x
Cc1cc2cc(CNC(=O)c3cc4ccccc4o3)ccc2n1C	12.3	-9.0	45.0*[inhibitor]	2.8	x	x	57.0	-19.0	75.0
NNC(=O)c1oc2ccccc2c1-n1cccc1	-12.9	4.0	143.0*	18.4	-1.1	121.0	94.0	-6.0	95.0
CN1CCN(S(=O)(=O)c2ccc(NC(=O)c3ccc(Br)o3)cc2)CC1	-12.6	-9.0	41.0*[inhibitor]	1.0	3.8	51.0	111.0	10.0	110.0
CCOc1ccc(-n2c(SCc3ccc([N+](=O)[O-])cc3)nnc2-c2ccc(OC)cc2)cc1	-303.7	0.0	143.0*	-3.8	x	102.0	99.0	-2.0	103.0
Cc1cc(-c2n[nH]c(=S)n2/N=C/c2sccc2C)n[nH]1	5.1	0.0	148.0*	-5.4	x	107.0	104.0	0.0	102.0
Cc1c(Cl)ccc2c(C(=O)NCCN3CCCCC3)cc(-c3ccccn3)nc12	12.4	23.0	103.0	20.4	-1.7	166.0*	121.0	6.0	95.0
